Data taken from ChEMBL document CHEMBL1140585, “Synthesis and antioxidant properties of substituted 3-benzylidene-7-alkoxychroman-4-ones” (Bioorg Med Chem Lett, 2007).
The source made the active and inactive calls. The calls are words filed in the database; no cut-off is given here.

Assays:
[1] = system: Radical scavenging activity; assay: Antioxidant activity assessed as DPPH free radical scavenging activity; type: functional
Summary of the method: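 DPPH in methanol (150 µM) incubated with various compound concentrations at 37 C for 30 min; absorbance read at 517 nm. Percent scavenging = 100 × (Abs control − Abs compound)/Abs control; IC50 obtained by linear regression of percent inhibition against concentration.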

[2] = system: Brain; assay: Antioxidant activity in Wistar rat brain assessed as inhibition of lipid peroxidation; type: functional, tissue-based
Summary of the method: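 Brain homogenate (10% w/v) of young adult male Wistar rats in 0.15 M KCl, 800g 10 min supernatant. Compounds in DMSO at varying amounts; peroxidation started with FeCl3 plus ascorbic acid, 20 min at 37 C. Stopped with phosphotungstic acid and thiobarbituric acid, heated 100 C 10 min, n-butanol extract read by fluorescence (ex 515/em 555 nm); IC50 from log dose–inhibition curve.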

[3] = Antioxidant activity at 100 ug by ferric reducing antioxidant power assay; type: functional
Summary of the method: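 FRAP reagent: 10 vol 300 mM acetate buffer pH 3.6, 1 vol 10 mM TPTZ in 40 mM HCl, 1 vol 20 mM FeCl3, diluted to 1/3 with methanol, pre-warmed to 37 C. Diluted compound mixed with reagent, 8 min at 37 C, absorbance at 593 nm against methanol blank; expressed as lM ferric reduced to ferrous, calibrated with known ferrous ion.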

SMILES | IC50 [1] [µM] | IC50 [2] [µM] | Activity [3]
CCOc1ccc2c(c1)OC/C(=C\c1ccc(O)c(O)c1)C2=O | 24.3 | 11.9 | 62.7
COc1cccc(/C=C2\COc3cc(OC)ccc3C2=O)c1 | > 100 | > 100 | inactive
COc1ccc(/C=C2\COc3cc(OC)ccc3C2=O)cc1 | > 100 | > 100 | inactive
O=C1/C(=C/c2ccc(O)c(O)c2)COc2cc(O)ccc21 [SAPPANONE A] | 35 | 14.3 | 49.3
COc1ccc2c(c1)OC/C(=C\c1ccc(O)c(O)c1)C2=O | 27.2 | 12.1 | 71.6
Cc1c(C)c2c(c(C)c1O)CCC(C)(C(=O)O)O2 (stereo unspecified) [TROLOX] | 36.3 | 41.6 | 41.9
CCCOc1ccc2c(c1)OC/C(=C\c1ccc(O)c(O)c1)C2=O | 25.4 | 11.4 | 53.8
O=C1/C(=C/c2ccc(O)cc2)COc2cc(O)ccc21 | > 100 | > 100 | inactive
COc1ccc2c(c1)OC/C(=C\c1ccc(O)cc1)C2=O | > 100 | > 100 | inactive
CCCCOc1ccc2c(c1)OC/C(=C\c1ccc(O)c(O)c1)C2=O | 24.5 | 11 | 44.6
COc1ccc2c(c1)OC/C(=C\c1ccccc1OC)C2=O | > 100 | > 100 | inactive
COc1ccc2c(c1)OC/C(=C\c1cc(OC)c(O)c(OC)c1)C2=O | 30.8 | 11 | 61.6
